Reference: publication PMC5132079 (Clinical Pharmacology in Drug Development, 2016)
“Also recorded” adds a separate entry of the source. Like-named read-outs stand apart in the source and are kept apart here. Each block holds one compound with its values, some of them ahead of it.

Experiments:
[1] = system: UGT and cytochrome P450 (CYP) enzymes; settings: in vitro; cited from earlier work
[2] = system: unrestrained male monkeys; settings: nonclinical study, cited from earlier work
[3] = cited from earlier work
UGT1A1, UGT1A9 = settings: to inactive glucuronide metabolites; cited from earlier work
[4] = monkeys, 1000 mg/kg; nonclinical study; cited from earlier work
[5] = Plasma cabotegravir pharmacokinetics after third dose; assay type: in vivo; settings: human, po, 150 mg; for AUC(0-t) / Tmax: oral 150 mg every 12 hours × 3 doses; for Tmax: median (range)
Summary of the method: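 Healthy adults took oral test compound 150 mg (5 × 30-mg tablets) every 12 h for 3 doses, fasting ≥6 h before and 4 h after the third dose. Plasma was sampled predose and 0.5–24 h after the day-2 dose. Samples were protein-precipitated and run on HPLC-MS/MS (TurboIonSpray, MRM), range 25–25 000 ng/mL. Noncompartmental analysis gave Cmax, Tmax, AUC0–12 and AUC0–24.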

[6] = cited from earlier work; remark: listed apart in the source
[7] = system: QTcF in clinical study subjects; settings: 8 phase 1/2a studies, n = 245 subjects, cited from earlier work
hERG channel = settings: 5.28 μM [2.14 μg/mL]; HEK 293 cells; nonclinical studies; cited from earlier work
healthy subjects = assay: Safety assessments; assay type: in vivo, human; settings: for Alanine aminotransferase increased / Any adverse event / Blood creatine phosphokinase increased / Dermatitis contact / Headache / Nausea: safety population
Summary of the method: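 Healthy adults aged 18–55 were crossed over between test compound (150 mg every 12 h ×3), placebo and a positive control, with ≥21-day washouts. Monitoring ran throughout and covered adverse events, laboratory tests, vital signs and physical examinations. Semisupine 12-lead safety ECGs were taken at 0, 3, 12 and 15 h on day 1, at 0 and 3 h on day 2, and at 24 h on day 3. Summaries were descriptive.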

[8] = single dose 150 mg; ref unpublished data; cited from earlier work
[9] = Previous single-dose cabotegravir 150 mg pharmacokinetic study; assay type: in vivo, human
[10] = Drug exposure in monkey cardiovascular study; assay type: in vivo; settings: 1000 mg/kg in monkeys vs 150 mg every 12 hours × 3 doses in humans
HIV-1 = settings: oral cabotegravir, early clinical studies; cited from earlier work
[11] = system: QTcF interval in healthy subjects; assay: Thorough QT study, continuous Holter monitoring, time-matched ΔΔQTcF; assay type: in vivo, human; settings: for time of maximum effect of ΔΔQTcF: after dosing on day 2
Summary of the method: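 3-period crossover: test compound 150 mg orally every 12 h ×3, placebo, or single 400-mg fluoroquinolone positive control; ≥21-day washouts. Continuous 12-lead 1000-Hz Holter; day −1 24-h baseline. Triplicate ECGs extracted 0.5–24 h after day-2 dose, lead II, blinded central reader; QT Fridericia-corrected; time-matched placebo-subtracted change (ΔΔQTcF) by repeated-measures ANCOVA with 90% CIs; concentration relation via linear mixed-effects model.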

QTc in healthy subjects = settings: randomized, placebo-controlled study of 20 healthy subjects; cited from earlier work
cardiac repolarization = settings: prior studies; cited from earlier work
[12] = single dose 1000 mg/kg, within the first 2 hours of dosing
[13] = 150 mg every 12 hours × 3 doses
[14] = supratherapeutic dose, 150 mg every 12 hours × 3 doses
[15] = single dose 150 mg, extrapolation from 30-mg data
[16] = cabotegravir 150 mg every 12 hours × 3 doses
[17] = linear mixed-effects PK/pharmacodynamic model

AUC(0-t) ([5]; both, AUC0–12, geometric mean (CV,%) [90%CI], all subjects (n = 40)): 217 µg·h/mL
AUC(0-t) ([5]; both, AUC0–24, geometric mean (CV,%) [90%CI], all subjects (n = 40)): 386 µg·h/mL
Tmax ([5]; both, all subjects (n = 40)): ~2 h
Cmax ([5]; female): 25100 ng/mL
AUC(0-t) ([5]; female, AUC0–12, geometric mean (CV,%) [90%CI], women (n = 9)): 234 µg·h/mL
AUC(0-t) ([5]; female, AUC0–24, geometric mean (CV,%) [90%CI], women (n = 9)): 409 µg·h/mL
Tmax ([5]; female, women (n = 9)): 2 h
Cmax ([5]; male): 21900 ng/mL
AUC(0-t) ([5]; male, AUC0–12, geometric mean (CV,%) [90%CI], men (n = 31)): 213 µg·h/mL
AUC(0-t) ([5]; male, AUC0–24, geometric mean (CV,%) [90%CI], men (n = 31)): 380 µg·h/mL
Tmax ([5]; male, men (n = 31)): 2 h
geometric mean Cmax higher than after repeat 30 mg once daily ([9]; single dose 150 mg vs 30 mg once daily in HIV-infected subjects): 39%
predicted AUC0–∞ [9, 15]: 870 µg·h/mL
predicted Cmax [9, 15]: 21200 ng/mL
Structure (SMILES): C[C@H]1CO[C@@H]2Cn3cc(C(=O)NCc4ccc(F)cc4F)c(=O)c(O)c3C(=O)N12 [Cabotegravir]
inhibition or induction of UGT and cytochrome P450 (CYP) enzymes [1]: has not been shown to inhibit or induce
ECG waveform or interval changes ([2]; single dose 1000 mg/kg): no electrocardiogram (ECG) waveform or interval changes
transient increase in heart rate [2, 12]: ~20%
transient increase in mean arterial pressure [2, 12]: ~6%
cardiovascular effects ([2]; single doses of 8 and 25 mg/kg): no effects
dose proportionality of pharmacokinetics ([3]; 10 to 60 mg, previous work): dose‐proportional manner from 10 to 30 mg, but in a less than proportional manner from 30 to 60 mg
plasma half-life ([3]; oral cabotegravir): 40 h
dose proportionality of AUC(0–t), Cmax, Cτ, and Cmin ([3]; repeated administration for 14 days): Dose‐proportional increases
metabolic pathway (UGT1A1, UGT1A9): metabolized via UDP‐glucuronosyltransferase (UGT) 1A1, with a secondary contribution from UGT1A9
Cmax [4]: 67000 ng/mL
Cmax at steady state ([6]; clinically therapeutic dose 30 mg once daily): 7500 ng/mL
Cmax ([6]; repeat administration of 30 mg once daily in HIV-infected subjects): 7490 ng/mL
overall mean difference in QTcF change from baseline between cabotegravir and placebo ([7]; 2540 postdose ECGs): –2.9 milliseconds
subjects with QTcF ≥ 480 milliseconds or change from baseline in QTcF of >60 milliseconds [7]: no subject
effects on hERG channel tail current (hERG channel): no different than those observed with vehicle
clinical laboratory values, vital signs, or safety ECG results (healthy subjects; [13]): No clinically significant trends
serious or grade 3 or 4 adverse events (healthy subjects; [13]): no serious or grade 3 or 4 adverse events
Alanine aminotransferase increased (healthy subjects; cabotegravir 150 mg (n = 40)): 1 (3) n (%)
Any adverse event (healthy subjects; cabotegravir 150 mg (n = 40)): 13 (33) n (%)
Blood creatine phosphokinase increased (healthy subjects; cabotegravir 150 mg (n = 40)): 0 n (%)
Dermatitis contact (healthy subjects; cabotegravir 150 mg (n = 40)): 6 (15) n (%)
Headache (healthy subjects; cabotegravir 150 mg (n = 40)): 1 (3) n (%)
Nausea (healthy subjects; cabotegravir 150 mg (n = 40)): 0 n (%)
Dermatitis contact (healthy subjects; cabotegravir 150 mg (n = 40), listed as cabotegravir): 6 n (%)
tolerability (healthy subjects; [14]): well tolerated
geometric mean Cmax [8]: 10400 ng/mL
geometric mean plasma AUC0–∞ [8]: 418 µg·h/mL
median time to Cmax (Tmax) [8]: 2.5 h
drug exposure (Cmax) in monkeys relative to present study [10]: 3 fold
antiretroviral activity (HIV-1): potent antiretroviral activity
tolerability (HIV-1): generally well tolerated
time of maximum effect of ΔΔQTcF [11]: 8 h
point estimate for ΔΔQTcF at any point [11, 16]: ≤ 5 milliseconds
subjects with QTcF value > 450 milliseconds [11, 16]: not associated with any instances
subjects with changes from baseline in QTcF of >30 milliseconds [11, 16]: none of the subjects
ΔΔQTcF, mean ± SE ([11]; cabotegravir 150 mg every 12 hours × 3 doses minus placebo, 1 h): -0.37 ± 1.74 ms
ΔΔQTcF, mean ± SE ([11]; cabotegravir 150 mg every 12 hours × 3 doses minus placebo, 2 h): 0.44 ± 1.83 ms
ΔΔQTcF, mean ± SE ([11]; cabotegravir 150 mg every 12 hours × 3 doses minus placebo, 3 h): -0.62 ± 1.69 ms
ΔΔQTcF, mean ± SE ([11]; cabotegravir 150 mg every 12 hours × 3 doses minus placebo, 4 h): -0.37 ± 1.53 ms
ΔΔQTcF, mean ± SE ([11]; cabotegravir 150 mg every 12 hours × 3 doses minus placebo, 6.5 h): 0.50 ± 1.63 ms
ΔΔQTcF, mean ± SE ([11]; cabotegravir 150 mg every 12 hours × 3 doses minus placebo, 12 h): -0.34 ± 1.66 ms
ΔΔQTcF, mean ± SE ([11]; cabotegravir 150 mg every 12 hours × 3 doses minus placebo, 24 h): 1.13 ± 2.05 ms
upper limits of 2-sided 90% confidence intervals for ΔΔQTcF ([11]; cabotegravir 150 mg every 12 hours × 3 doses, all time points): < 10 milliseconds
subjects with QTcF value > 450 milliseconds ([11]; cabotegravir 150 mg every 12 hours × 3 doses, listed as cabotegravir): No subject
mean estimated intercept, ΔΔQTcF vs time-matched cabotegravir concentration [11, 17]: 1.382 milliseconds
relationship between cabotegravir plasma concentrations and ΔΔQTcF [11, 17]: no relationship; also recorded: no discernable concentration effect
effect on cardiac repolarization [11, 14]: no effect on cardiac repolarization

Structure (SMILES): COc1c(N2C[C@@H]3CCCN[C@@H]3C2)c(F)cc2c(=O)c(C(=O)O)cn(C3CC3)c12 [Moxifloxacin, moxifloxacin, reference compound]
time of first peak of placebo-adjusted QTcF change from baseline (QTc in healthy subjects): 4 h
time of second increase in QTc (QTc in healthy subjects): 8 h
Alanine aminotransferase increased (healthy subjects; moxifloxacin 400 mg (n = 36)): 0 n (%)
Any adverse event (healthy subjects; moxifloxacin 400 mg (n = 36)): 12 (33) n (%)
Blood creatine phosphokinase increased (healthy subjects; moxifloxacin 400 mg (n = 36)): 1 (3) n (%)
Dermatitis contact (healthy subjects; moxifloxacin 400 mg (n = 36)): 2 (6) n (%)
Headache (healthy subjects; moxifloxacin 400 mg (n = 36)): 2 (6) n (%)
Nausea (healthy subjects; moxifloxacin 400 mg (n = 36)): 2 (6) n (%)
Dermatitis contact (healthy subjects; moxifloxacin 400 mg (n = 36), listed as moxifloxacin): 2 n (%)
time of maximum effect of ΔΔQTcF [11]: 8 h
ΔΔQTcF, mean ± SE ([11]; moxifloxacin 400 mg single dose minus placebo, 0.5 h): 5.40 ± 2.05 ms
ΔΔQTcF, mean ± SE ([11]; moxifloxacin 400 mg single dose minus placebo, 1 h): 8.75 ± 1.79 ms
ΔΔQTcF, mean ± SE ([11]; moxifloxacin 400 mg single dose minus placebo, 2 h): 11.67 ± 1.88 ms
ΔΔQTcF, mean ± SE ([11]; moxifloxacin 400 mg single dose minus placebo, 3 h): 10.49 ± 1.73 ms
ΔΔQTcF, mean ± SE ([11]; moxifloxacin 400 mg single dose minus placebo, 4 h): 11.81 ± 1.57 ms
ΔΔQTcF, mean ± SE ([11]; moxifloxacin 400 mg single dose minus placebo, 6.5 h): 10.08 ± 1.68 ms
ΔΔQTcF, mean ± SE ([11]; moxifloxacin 400 mg single dose minus placebo, 8 h (maximum observed)): 13.03 ± 1.63 ms
ΔΔQTcF, mean ± SE ([11]; moxifloxacin 400 mg single dose minus placebo, 12 h): 7.79 ± 1.69 ms
ΔΔQTcF, mean ± SE ([11]; moxifloxacin 400 mg single dose minus placebo, 24 h): 6.53 ± 2.10 ms
lower limit of the 90%CI for ΔΔQTcF ([11]; moxifloxacin 400 mg, at several times): > 5 millisecond

Structure (SMILES): C[C@@H]1CCO[C@H]2Cn3cc(C(=O)NCc4ccc(F)cc4F)c(=O)c(O)c3C(=O)N12 [dolutegravir]
effect on cardiac repolarization (cardiac repolarization): do not affect cardiac repolarization
